Each structure is given as a SMILES string.

In ChEMBL document CHEMBL1150693, “Structures of new dammarane-type Triterpene Saponins from the flower buds of Panax notoginseng and hepatoprotective effects of principal Ginseng Saponins” (2003) one finds inhibition in vivo data, which are given here for 12 compounds.

Holding throughout (type): functional
Holding throughout (settings): route intraperitoneal

Test [1] has as its system Mus musculus. Briefly: Hepatoprotective activity against D-galactosamine/LPS-induced liver injury in ddY mouse assessed as inhibition of serum alanine transaminase level at 100 mg/kg, ip administered 1 hr before D-galactosamine/LPS challenge by Reitman-Frankel method. In a few lines: (§1)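 Male ddY mice (about 25-27 g) fasted 20 h; liver injury induced by i.p. D-GalN (350 mg/kg) plus LPS (10 µg/kg, Salmonella enteritidis) in saline. Test sample given i.p. 1 h before challenge. Blood taken from infraorbital venous plexus 10 h after D-GalN/LPS; sALT and sAST measured by Reitman-Frankel method (Karmen units). Mean ± SEM; one-way ANOVA with Dunnett's test.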

Test [2] has as its system Mus musculus. Briefly: Hepatoprotective activity against D-galactosamine/LPS-induced liver injury in ddY mouse assessed as inhibition of serum aspartate transaminase level at 100 mg/kg, ip administered 1 hr before D-galactosamine/LPS challenge by Reitman-Frankel method. In a few lines: as §1
The subject of test [3] is Mus musculus. The experiment in a line: Hepatoprotective activity against D-galactosamine/LPS-induced liver injury in ddY mouse assessed as inhibition of serum alanine transaminase level at 20 mg/kg, ip administered 1 hr before D-galactosamine/LPS challenge by Reitman-Frankel method. In a few lines:
(§2)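 Male ddY mice (about 25-27 g) fasted 20 h; liver injury induced by ip D-GalN (350 mg/kg) plus LPS (10 µg/kg, Salmonella enteritidis) in saline. Sample given ip 1 h before D-GalN/LPS. Blood drawn from infraorbital venous plexus 10 h after challenge; sALT and sAST measured by Reitman-Frankel kit, in Karmen units; % inhibition reported. Means ± SEM; one-way ANOVA with Dunnett's test.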

The subject of test [4] is Mus musculus. The experiment in a line: Hepatoprotective activity against D-galactosamine/LPS-induced liver injury in ddY mouse assessed as inhibition of serum aspartate transaminase level at 20 mg/kg, ip administered 1 hr before D-galactosamine/LPS challenge by Reitman-Frankel method. In outline:
as §2

The test system of test [5] is Mus musculus. The experiment in a line: Hepatoprotective activity against D-galactosamine/LPS-induced liver injury in ddY mouse assessed as inhibition of serum aspartate transaminase level at 50 mg/kg, ip administered 1 hr before D-galactosamine/LPS challenge by Reitman-Frankel method. In a few lines:
as §1

Test [6] has as its system Mus musculus. Briefly: Hepatoprotective activity against D-galactosamine/LPS-induced liver injury in ddY mouse assessed as inhibition of serum alanine transaminase level at 50 mg/kg, ip administered 1 hr before D-galactosamine/LPS challenge by Reitman-Frankel method. In a few lines: as §1

As for `CC(C)=CCC[C@](C)(O[C@@H]1O[C@H](CO)[C@@H](O)[C@H](O)[C@H]1O)[C@H]1CC[C@]2(C)[C@@H]1[C@H](O)C[C@@H]1[C@@]3(C)CC[C@H](O)C(C)(C)[C@@H]3[C@@H](O[C@@H]3O[C@H](CO)[C@@H](O)[C@H](O)[C@H]3O[C@@H]3O[C@H](CO)[C@@H](O)[C@H](O)[C@H]3O)C[C@]12C`, the inhibition in vivo (as a rule, the share of the control response that was lost under treatment) at 100 mg/kg was 34% in the test on Mus musculus [1] and 40% with Mus musculus [2].
On to `CC(C)=CCC[C@](C)(O[C@@H]1O[C@H](CO[C@@H]2O[C@H](CO)[C@@H](O)[C@H](O)[C@H]2O)[C@@H](O)[C@H](O)[C@H]1O)[C@H]1CC[C@]2(C)[C@@H]1[C@H](O)C[C@@H]1[C@@]3(C)CC[C@H](O)C(C)(C)[C@@H]3[C@@H](O[C@@H]3O[C@H](CO)[C@@H](O)[C@H](O)[C@H]3O)C[C@]12C` [notoginsenoside-R6], for which the inhibition in vivo at 100 mg/kg in the test with Mus musculus [1] was found to be 32%; in the test with Mus musculus [2] it was 44%.
`CC(C)=CCC[C@](C)(O[C@@H]1O[C@H](CO)[C@@H](O)[C@H](O)[C@H]1O)[C@H]1CC[C@]2(C)[C@@H]1[C@H](O)C[C@@H]1[C@@]3(C)CC[C@H](O)C(C)(C)[C@@H]3[C@@H](O[C@@H]3O[C@H](CO)[C@@H](O)[C@H](O)[C@H]3O[C@@H]3O[C@@H](C)[C@H](O)[C@@H](O)[C@H]3O)C[C@]12C` [GINSENOSIDE RE]: the inhibition in vivo at 100 mg/kg in the test with Mus musculus [1] was found to be 92%; with Mus musculus [2], 90%.
In the case of `C[C@]12CCC(=O)C=C1CC[C@@H]1[C@@H]2[C@@H](O)C[C@@]2(C)[C@H]1CC[C@]2(O)C(=O)CO` [HYDROCORTISONE], the inhibition in vivo at 20 mg/kg with Mus musculus [3] was 99%; in the test with Mus musculus [4], 97%.
With `CC(C)=CCC[C@](C)(O[C@@H]1O[C@H](CO[C@@H]2O[C@@H](CO)[C@H](O)[C@H]2O)[C@@H](O)[C@H](O)[C@H]1O)[C@H]1CC[C@]2(C)[C@@H]1[C@H](O)C[C@@H]1[C@@]3(C)CC[C@H](O[C@@H]4O[C@H](CO)[C@@H](O)[C@H](O)[C@H]4O[C@@H]4O[C@H](CO)[C@@H](O)[C@H](O)[C@H]4O)C(C)(C)[C@@H]3CC[C@]12C` [GINSENOSIDE RC], the inhibition in vivo at 50 mg/kg in the test with Mus musculus [5] amounted to 80%; in the test with Mus musculus [6], 77%. The inhibition in vivo at 100 mg/kg in the test with Mus musculus [1] was 89%; in the test with Mus musculus [2], 87%.
As for `CC(C)=CCC[C@](C)(O[C@@H]1O[C@H](CO[C@@H]2O[C@H](CO)[C@@H](O)[C@H](O)[C@H]2O)[C@@H](O)[C@H](O)[C@H]1O)[C@H]1CC[C@]2(C)[C@@H]1[C@H](O)C[C@@H]1[C@@]3(C)CC[C@H](O[C@@H]4O[C@H](CO)[C@@H](O)[C@H](O)[C@H]4O)C(C)(C)[C@@H]3CC[C@]12C` [GYPENOSIDE XVII], the inhibition in vivo at 100 mg/kg turned out to be 95% in the test on Mus musculus [1] and 91% in the test with Mus musculus [2].
As for `CC(C)=CCC[C@](C)(O[C@@H]1O[C@H](CO)[C@@H](O)[C@H](O)[C@H]1O)[C@H]1CC[C@]2(C)[C@@H]1[C@H](O)C[C@@H]1[C@@]3(C)CC[C@H](O)C(C)(C)[C@@H]3[C@@H](O[C@@H]3O[C@H](CO)[C@@H](O)[C@H](O)[C@H]3O)C[C@]12C` [GINSENOSIDE RG1], the inhibition in vivo at 100 mg/kg in the test on Mus musculus [1] was 30%; in the test with Mus musculus [2] it was 12%.
On to `CC(C)=CCC[C@](C)(O[C@@H]1O[C@H](CO[C@@H]2OC[C@@H](O)[C@H](O)[C@H]2O)[C@@H](O)[C@H](O)[C@H]1O)[C@H]1CC[C@]2(C)[C@@H]1[C@H](O)C[C@@H]1[C@@]3(C)CC[C@H](O[C@@H]4O[C@H](CO)[C@@H](O)[C@H](O)[C@H]4O[C@@H]4O[C@H](CO)[C@@H](O)[C@H](O)[C@H]4O)C(C)(C)[C@@H]3CC[C@]12C` [GINSENOSIDE RB3], for which the inhibition in vivo at 50 mg/kg stood at 72% in the test on Mus musculus [5] and 77% in the test with Mus musculus [6]. Moreover, the inhibition in vivo at 100 mg/kg in the test on Mus musculus [1] turned out to be 91%; in the test with Mus musculus [2], 80%.
With `CC(C)=CCC[C@](C)(O[C@@H]1O[C@H](CO[C@@H]2O[C@H](CO)[C@@H](O)[C@H](O)[C@H]2O)[C@@H](O)[C@H](O)[C@H]1O)[C@H]1CC[C@]2(C)[C@@H]1[C@H](O)C[C@@H]1[C@@]3(C)CC[C@H](O[C@@H]4O[C@H](CO)[C@@H](O)[C@H](O)[C@H]4O[C@@H]4O[C@H](CO)[C@@H](O)[C@H](O)[C@H]4O)C(C)(C)[C@@H]3CC[C@]12C` [GINSENOSIDE RB1], the inhibition in vivo at 100 mg/kg with Mus musculus [1] was determined as 33%; with Mus musculus [2] it was 40%.
With `CC(C)=CCC[C@](C)(O[C@@H]1O[C@H](CO)[C@@H](O)[C@H](O)[C@H]1O)[C@H]1CC[C@]2(C)[C@@H]1[C@H](O)C[C@@H]1[C@@]3(C)CC[C@H](O[C@@H]4O[C@H](CO)[C@@H](O)[C@H](O)[C@H]4O[C@@H]4O[C@H](CO)[C@@H](O)[C@H](O)[C@H]4O)C(C)(C)[C@@H]3CC[C@]12C` [GINSENOSIDE RD], the inhibition in vivo at 100 mg/kg amounted to 97% in the test with Mus musculus [1] and 93% in the test with Mus musculus [2].
In the same order, the values of `CC(C)=CCC[C@](C)(O)[C@H]1CC[C@]2(C)[C@@H]1[C@H](O)C[C@@H]1[C@@]3(C)CC[C@H](O)C(C)(C)[C@@H]3[C@@H](O[C@@H]3O[C@H](CO)[C@@H](O)[C@H](O)[C@H]3O)C[C@]12C` [GINSENOSIDE RH1] are 93% and 90%.
For `CC(C)=CCC[C@](C)(O[C@@H]1O[C@H](CO)[C@@H](O)[C@H](O)[C@H]1O)[C@H]1CC[C@]2(C)[C@@H]1[C@H](O)C[C@@H]1[C@@]3(C)CC[C@H](O)C(C)(C)[C@@H]3[C@@H](O[C@@H]3O[C@H](CO)[C@@H](O)[C@H](O)[C@H]3O[C@@H]3OC[C@@H](O)[C@H](O)[C@H]3O)C[C@]12C` [NOTOGINSENOSIDE R1], the inhibition in vivo at 100 mg/kg was found to be 87% in the test with Mus musculus [1] and 89% in the test on Mus musculus [2].
